From ChEMBL document CHEMBL5674882, “Benzolactam-related compounds promote apoptosis of HIV-infected human cells via protein kinase C-induced HIV latency reversal” (J Biol Chem, 2019)
The source made the active and inactive calls. No cut-off for these calls is given here.

How the values were obtained:
[1] = target: T1, Protein kinase C (PKC) (Homo sapiens) (UniProt O94806+P41743+P17252+P05129+Q05655+P05771+Q05513+Q02156+P24723+Q15139+Q04759); assay: Activation of PKC in CCL19-induced human CD4+ T-cells infected with latent HIV-1 assessed as reversal of HIV-1 latency by measuring increase in p24 antigen level at 2 uM incubated for 48 hrs in presence of 100 nM PMA by chemiluminescent enzyme immunoassay; format: cell-based; conditions: CD4+ T cell, filed as activator
[2] = target: T1, Protein kinase C (PKC) (Homo sapiens); assay: Activation of PKC in human U1 cells infected with latent HIV-1 assessed as reversal of HIV-1 latency by measuring increase in p24 antigen level at 1 to 10000 nM incubated for 48 hrs by chemiluminescent enzyme immunoassay; format: cell-based; conditions: dose 1-10000 nM
Method in brief: (§1)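 ACH-2 or U1 cells (5 × 10^5 cells/ml) incubated 48 h with graded drug concentrations. Supernatant p24 antigen measured by automated chemiluminescent immunoassay. EC50 calculated taking the maximum response with excess PMA as 100%. Means ± S.D. of three independent experiments.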

[3] = target: T1, Protein kinase C (PKC) (Homo sapiens); assay: Activation of PKC in human ACH-2 cells infected with latent HIV-1 assessed as reversal of HIV-1 latency by measuring increase in p24 antigen level at 1 to 10000 nM incubated for 48 hrs by chemiluminescent enzyme immunoassay; format: cell-based; conditions: ACH-2 cell line, dose 1-10000 nM; method in brief: as §1
U1 [4] = assay: Induction of apoptosis in human U1 cells at 1 uM incubated for 48 hrs by propidium iodide/annexin-V staining based flow cytometry (reference value: 3.16%); format: functional
[5] = Toxicity in human CD4+ T-cells assessed as increase in ratio of CD25+ cells incubated for 24 hrs by flow cytometry; format: cell-based; conditions: cd4+ t cell
Method in brief: (§2)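 Primary CD4+ T-cells from healthy donors treated with drug for 24 h. Cells stained with anti-CD25 and anti-CD69 antibodies (plus CD3, CD4, HLA-DR) for 30 min on ice, then marker-positive proportions quantified by flow cytometry.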

ACH-2 cell line [6] = assay: Induction of apoptosis in human ACH-2 cells at 1 uM incubated for 48 hrs after pre-incubated for 2 hrs with 20 uM caspase inhibitor Q-VD-Oph by propidium iodide/annexin-V staining based flow cytometry; format: functional, cell-based
Method in brief: (§3)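 ACH-2 or U1 cells pretreated 2 h with 20 µM pan-caspase inhibitor Q-VD-Oph, then exposed to 1 µM compound for 48 h. Annexin-V/PI staining by flow cytometry; apoptotic proportions compared with and without Q-VD-Oph. Mean ± S.D.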

U1 [7] = assay: Induction of apoptosis in human U1 cells at 1 uM incubated for 48 hrs after pre-incubated for 2 hrs with 20 uM caspase inhibitor Q-VD-Oph by propidium iodide/annexin-V staining based flow cytometry; format: functional, cell-based; method in brief: as §3
J-Lat 6.3 [8] = assay: Induction of apoptosis in human J-Lat 6.3 cells assessed as caspase-3 activation at 1 uM incubated for 24 hrs by flow cytometry (reference value: 2.43%); format: functional
Method in brief: (§4)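 Cells fixed in 1% paraformaldehyde, permeabilized, stained 30 min on ice with anti-active caspase-3 mAb, and analysed by flow cytometry. Three independent experiments.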

U1 [9] = assay: Induction of apoptosis in human U1 cells assessed as caspase-3 activation at 1 uM incubated for 24 hrs by flow cytometry; format: functional; method in brief: as §4
ACH-2 cell line [10] = assay: Induction of apoptosis in human ACH-2 cells at 1 uM incubated for 48 hrs by propidium iodide/annexin-V staining based flow cytometry (reference value: 3.16%); format: functional
U-937 = assay: Induction of apoptosis in human U-937 cells assessed as caspase-3 activation at 1 uM incubated for 24 hrs by flow cytometry; format: functional; method in brief: as §4
[11] = Toxicity in human PBMC assessed as reduction in cell viability after 5 days by WST8 assay; format: cell-based; conditions: time 5 day
Method in brief: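 PBMC from a healthy donor exposed to drug, with viability determined at day 5. CC50 is the concentration reducing viability by 50%.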

U1 [12] = assay: Induction of apoptosis in human U1 cells assessed as caspase-3 activation at 1 uM incubated for 24 hrs by flow cytometry (reference value: 1.86%); format: functional; method in brief: as §4
[13] = Toxicity in human CD4+ T-cells assessed as increase in ratio of CD69+ cells incubated for 24 hrs by flow cytometry; format: cell-based; conditions: cd4+ t cell; method in brief: as §2
[14] = Toxicity in human A3.01 cells assessed as reduction in cell viability after 48 hrs by WST8 assay; format: cell-based
Method in brief: (§5)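 Parental, uninfected lines (A3.01 for ACH-2, U937 for U1) at 5 × 10^5 cells/ml cultured with or without drug. Viable cells read at 48 h (day 2) and expressed as % of untreated control. CC50 taken as the concentration lowering viability by 50%.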

[15] = Toxicity in human U-937 cells assessed as reduction in cell viability after 48 hrs by WST8 assay; format: cell-based; method in brief: as §5
ACH-2 cell line [16] = assay: Induction of apoptosis in human ACH-2 cells assessed as caspase-3 activation at 1 uM incubated for 24 hrs by flow cytometry; format: functional; method in brief: as §4
Jurkat = assay: Induction of apoptosis in human Jurkat cells assessed as caspase-3 activation at 1 uM incubated for 24 hrs by flow cytometry; format: functional; method in brief: as §4
[17] = Induction of apoptosis in human CEM A3.01 cells assessed as caspase-3 activation at 1 uM incubated for 24 hrs by flow cytometry; format: functional; method in brief: as §4
ACH-2 cell line [18] = assay: Induction of apoptosis in human ACH-2 cells at 1 uM after 48 hrs by PI/annexin-V staining based flow cytometry; format: functional
U1 [19] = assay: Induction of apoptosis in human U1 cells at 1 uM after 48 hrs by PI/annexin-V staining based flow cytometry; format: functional
J-Lat 6.3 [20] = assay: Induction of apoptosis in human J-Lat 6.3 cells assessed as caspase-3 activation at 1 uM incubated for 24 hrs by flow cytometry; format: functional; method in brief: as §4
ACH-2 cell line [21] = assay: Induction of apoptosis in human ACH-2 cells assessed as cleaved-PARP level at 1 uM incubated for 24 hrs by flow cytometry (reference value: 1.64%); format: functional
Method in brief: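 Cells fixed, permeabilized, stained on ice with anti-cleaved PARP (Asp-214) mAb; % cleaved-PARP cells by flow cytometry. Means ± S.D. of three independent experiments.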

J-Lat 6.3 (Homo sapiens) = assay: Induction of apoptosis in human J-Lat 6.3 cells at 1 uM incubated for 48 hrs after pre-incubated for 2 hrs with 20 uM caspase inhibitor Q-VD-Oph by propidium iodide/annexin-V staining based flow cytometry
J-Lat 6.3 [22] = assay: Induction of apoptosis in human J-Lat 6.3 cells at 1 uM incubated for 48 hrs by propidium iodide/annexin-V staining based flow cytometry (reference value: 3.16%); format: functional

In the case of C[C@H](CCC(=O)O)C[C@H](C)C[C@H](C)C(=O)/C=C(\O)[C@H](C)C[C@H](C)C/C=C/[C@@H](C)[C@@H](O)[C@@H](C)[C@@H](O)C[C@@H]1CC[C@@](C)([C@H]2CC[C@@](C)([C@@H](C)O)O2)O1, the Activity [1] is reported as “Active”.
In the case of CCCCCCCCCCc1ccc2c(c1)N(C)[C@@H](C(C)C)C(=O)N[C@H](CO)CC2, the Activity [2] is reported as “inactive” and the Activity [3] is reported as “inactive”.
For CC(C)[C@@H]1C(=O)N[C@H](CO)Cc2cc3c(cc2N1C)C(C)(C)CCC3(C)C, the Activity [2] was “inactive” and the Activity [3] was “inactive”.
For CC(=O)O[C@@]12C[C@@H](C)[C@@]3(O)[C@@H](C=C(CO)C[C@]4(O)C(=O)C(C)=C[C@@H]34)[C@@H]1C2(C)C [PROSTRATIN], the Activity (U1 [4]) was 12.7%, the Activity [5] was “Non-Toxic” and the Activity (ACH-2 cell line [6]) was “inactive”. For the same molecule, the Activity (U1 [7]) was “inactive”, the Activity (J-Lat 6.3 [8]) was 15.6% and the Activity (U1 [9]) was 29.9%. For the same molecule, the Activity (ACH-2 cell line [10]) was 34.7%, the Activity (U-937) was 0.307% and the CC50 at 120 h [11] was greater than 100 µM. The Activity (U1 [12]) was 7.83%, the Activity [13] was “Non-Toxic” and the CC50 at 48 h [14] was greater than 100 µM. For the same molecule, the CC50 at 48 h [15] was greater than 100 µM, the Activity (ACH-2 cell line [16]) was 14% and the Activity (Jurkat) was 1.47%. For the same molecule, the Activity [17] was 1.06%, the Activity (ACH-2 cell line [18]) was 37.7% and the Activity (U1 [19]) was 14.1%. The Activity (J-Lat 6.3 [20]) was 8.66%, the Activity (ACH-2 cell line [21]) was 15.2% and the Activity (J-Lat 6.3 (Homo sapiens)) was “inactive”. It also gave an Activity (J-Lat 6.3 [22]) of 13.7%.
